Rows were chosen to be rich in hits. Some 1.4% of all compounds tested hit in one or more screens of this group.
MOR-DOR ag-1: agonists of OPRM1-OPRD1 heterodimerization, primary screen, cell-based, luminescence; activation, % at 9.3 µM; 0.3% of 340,000 active; cells; Mu-type opioid receptor (Homo sapiens) + Delta-type opioid receptor (Homo sapiens), …;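 note: 0% = vehicle-treated cells and 100% = reference agonist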
OPRM1-OPRD1 inv: inverse agonists of MOR-DOR heterodimerization, primary screen, cell-based, luminescence | 0.21% of 340,000 active | cell-based MOR-DOR heterodimer luminescence, inverse agonism | inhibition, % at 9.3 µM | Mu-type opioid receptor (Homo sapiens) + Delta-type opioid receptor (Homo sapiens), … | AID 504357, 2011; in the data active = inhibition above about 22%, passing the limit was not always enough;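 note: 0% = cells with DMSO and 100% = wells without cells with DMSO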
HTR5A ag ctr: HTR5A agonists in luminescence cell assay, primary screen, counter-screen for OPRM1-OPRD1 heterodimer agonist project, full-deck HTS. cell-based. AID 504692, 2011. 0.61% of 340,000 active. activation, % at 9.3 µM. 5-hydroxytryptamine receptor 5A (Homo sapiens), P47898; in the data active = activation mostly above about 9.5%, no sharp cut-off; inactive = mostly below about 7.6%;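 note: 0% = cells with vehicle only and 100% = reference agonist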
Target sequence (P47898 whole entry, looked up): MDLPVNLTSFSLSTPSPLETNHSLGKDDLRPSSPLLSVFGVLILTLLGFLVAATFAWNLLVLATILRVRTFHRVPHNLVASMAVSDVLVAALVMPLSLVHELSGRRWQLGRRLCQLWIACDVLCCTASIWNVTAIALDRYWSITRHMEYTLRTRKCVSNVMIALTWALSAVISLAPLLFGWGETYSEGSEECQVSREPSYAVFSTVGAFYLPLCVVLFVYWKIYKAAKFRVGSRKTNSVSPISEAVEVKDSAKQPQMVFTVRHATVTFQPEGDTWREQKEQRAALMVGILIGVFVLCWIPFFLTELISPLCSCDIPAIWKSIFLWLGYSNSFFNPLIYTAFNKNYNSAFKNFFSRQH
HTR5A inv ag: HTR5A inverse agonists in luminescence cell assay, primary screen, counter-screen for OPRM1-OPRD1 heterodimer inverse agonist project, full-deck HTS; 5-hydroxytryptamine receptor 5A (Homo sapiens), P47898; HTR5A cell line, inverse agonism; inhibition, % at 9.3 µM; 0.083% of 340,000 active; AID 504634, 2011; in the data active = inhibition mostly above about 23%, no sharp cut-off; inactive = mostly below about 18%;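 note: 0% = cells with DMSO and 100% = no-cell wells with DMSO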
Lipid droplet: inhibitors of hepatocyte lipid droplet formation, primary screen, imaging, high-throughput imaging, BODIPY stain | AML12 mouse hepatocytes, oleate lipid droplets | inhibition, % at 6.5 µM | 0.4% of 240,000 active;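 active = lipid droplet intensity inhibited by at least 50%, with more than 500 cells counted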
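Material: mouse AML12 hepatocyte cell line, fixed after treatment; Timing: compound with oleate, overnight; Technique: high-content imaging of BODIPY-stained droplets and DAPI nuclei; Probe or stimulus: oleate, 100 µM final; Dosing: compound at 6.5 µM only.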
MOR-DOR ag-2: OPRM1-OPRD1 heterodimerization promoters, counter-screen for HTR5A agonist project, cell-based, luminescence; shares compounds with HTR5A ag ctr; U2OS counter-screen cells, complementation luminescence, 3 h; activation, % at 9.3 µM; 13% of 800 active; AID 504913, 2011
HTR5A ag conf: HTR5A agonists, retest of hits, confirmation, cell-based, luminescence. shares compounds with HTR5A ag ctr. HTR5A agonist cell assay. activation, % at 9.3 µM. 17% of 800 active. AID 504915, 2011; in the data active = activation above about 17%;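 note: 0% = cells with vehicle only and 100% = full reference agonist response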
Active calls of the source: *; . = not tested or not shown; ! = not confirmed by another sample. Cut-off read from the data, not from the text of the source, unless noted: active = activation above about 18%; inactive = the rest.

SMILES	MOR-DOR ag-1	OPRM1-OPRD1 inv	HTR5A ag ctr	HTR5A inv ag	Lipid droplet	MOR-DOR ag-2	HTR5A ag conf
CCN(CC)c1c(-c2ccccc2)c2cc(C)ccc2[nH]c1=O	2	-12	27*	-68	-12	5	2
Cc1ccc(S(=O)(=O)/N=C2\C=C(Nc3ccc(O)cc3)C(=O)c3ccccc32)cc1	16	-64	0	-7	.	.	.
CCCCCCCCCCOC(=O)Cn1c(COc2ccc(OC)cc2)[n+](C)c2ccccc21	12	-62	12*	-45	-100	-2	-1
CCN(CC)C(=O)C1CCCN(C(=O)Nc2ccccc2)C1 (stereo not given)	-1	5	3	1	2	.	.
CC(C)(C)c1cc(C(=O)NNc2cc(C(F)(F)F)ccc2Cl)n(Cc2ccccc2)n1	18	-89	18*	15	13	12	16
C[C@H]1O[C@H](O[C@H]2[C@H](O)[C@@H](O)[C@@H](O[C@H]3[C@H](O)[C@@H](O)C(O)O[C@@H]3CO)O[C@@H]2CO)[C@H](O)[C@@H](O)[C@@H]1N[C@H]1C=C(CO)[C@@H](O)[C@H](O)[C@H]1O (stereo not given in full)	.	.	.	.	14	.	.
OCC[C@H]1C[C@@H](O)[C@H](O)[C@@]2(Cc3ccccc3O2)O1	-3	14	4	22	.	.	.
COc1ccc(NC(=S)NCCc2c[nH]c3ccc(OC)cc23)c(OC)c1	1	-6	16*	-36	.	2	10
CCn1c(=O)c(C(=O)Nc2ncccc2C)c(O)c2ccccc21	-1	7	16*	-43	5	3	10
CCOc1ccc(Br)cc1S(=O)(=O)NCCN1CCCC1	-2	8	-1	3	.	.	.
COc1cc2c(cc1OC)C(c1ccccc1)NC(C)(C)C2 (stereo not given)	-3	14	-1	4	10	.	.
CN1C[C@H](C(=O)N[C@]2(C)O[C@@]3(O)[C@@H]4CCCN4C(=O)[C@H](Cc4ccccc4)N3C2=O)CC2c3cccc4[nH]cc(c34)C[C@H]21 (stereo not given in full)	1	-3	45*	-162	.	-2	48*!
O=C(Cn1nc(C(F)F)cc1C1CC1)N1CCCC1	-2	14	-1	2	7	.	.
C=CCN(C/C(=N\O)c1sc(C(=O)OCC)nc1C)c1cccc(Br)c1	7	-44	22*	-59	.	8	2
COc1cccc(OC(=O)c2ccccc2)c1OC(=O)c1ccccc1	1	-4	1	-2	.	.	.
Cc1[nH]c2ccc(C(=O)OC(C)C(=O)NC3(C#N)CCCCC3)cc2c1C (stereo not given)	0	0	-8	22	.	.	.
COc1ccccc1N1CCN(C(=O)NCc2cccc(C(F)(F)F)c2)CC1	0	-3	-3	8	42	.	.
Cc1ccc(C(=O)N2CCCC(N3CCN(c4cccc(C(F)(F)F)c4)CC3)C2)s1 (stereo not given)	5	-26	15*	10	-9	6	6
C=CCn1c(SCC(=O)NC(=O)NCc2ccco2)nc2sc(C)c(C)c2c1=O	14	-84	17*	-44	.	-3	-5
CCCOc1ccccc1/C=C1\SC(N2CCCCC2)=NC1=O	-1	3	16*	-61	-13	0	24*
O=C(CCc1ccccc1)NNC(=S)NC(=O)c1ccccc1	-2	14	-2	11	.	.	.
Cc1cccc2c(=O)n3c(cc12)-c1[nH]c2ccccc2c1CC3	15	-65	15*	-57	.	3	-1
Cn1cnc([N+](=O)[O-])c1S(=O)(=O)Oc1cccc2ccccc12	-5	24	-5	22	.	.	.
COc1cccc(CNC(=O)COC(=O)CNC(=O)c2ccc(-c3ccccc3)cc2)c1	-1	5	15*	-37	.	4	-2
CCC(=NNC(=O)c1ccc2c(c1)nc(C)n2CC)c1cc(F)ccc1O	-3	15	18*	-71	.	0	0
SMILES	MOR-DOR ag-1	OPRM1-OPRD1 inv	HTR5A ag ctr	HTR5A inv ag	Lipid droplet	MOR-DOR ag-2	HTR5A ag conf
Cc1ccc(NC(=O)C2CCN(c3ncnc4sc(C)c(C)c34)CC2)cc1S(=O)(=O)N(C)C	1	-9	20*	-54	.	-2	-2
N#CCCN(CCC#N)C(=O)C1c2ccccc2Oc2ccccc21	-1	3	-1	3	12	.	.
Cc1ccc2c(c1)Oc1ccc(NC(=O)CCl)cc1C(=O)N2	-3	14	15*	-18	4	2	4
O=C1c2cc([N+](=O)[O-])ccc2-c2cc(Br)c(N=C(NO)C(F)(F)F)cc21	6	-27	21*	-81	.	19*	0
O=C(CC(c1ccccc1)C1CCCCC1=O)c1ccccc1 (stereo not given)	2	-11	-4	18	.	.	.
Cc1cc(NC(=O)COC(=O)c2ccco2)no1	-2	10	-1	2	-4	.	.
COc1ccc(Cl)cc1N(CC(=O)NCCSc1ccccn1)S(=O)(=O)c1ccccc1	1	-8	16*	-49	2	1	18*
Cc1ccc(S(=O)(=O)N(C)C)cc1NC(=O)C(C)OC(=O)c1cc[n+]([O-])cc1 (stereo not given)	-2	7	4	-9	.	.	.
C[C@H](CO)N1C[C@H](C)[C@@H](CN(C)S(=O)(=O)c2ccccc2)Oc2ccc(NC(=O)c3ccncc3)cc2C1=O	0	2	-2	3	.	.	.
NC(CCC(=O)NC(CS)C(=O)NCC(=O)O)C(=O)O (stereo not given)	0	0	3	-10	.	.	.
CCN(CC)S(=O)(=O)c1ccc(N(C)C)c(NC(=O)CSCc2c(C)noc2C)c1	-3	16	3	15	-8	.	.
CNC(=O)CCCCC(=O)N/N=C/c1ccc(Cl)cc1Cl	-1	3	15*	-10	-1	31*	-2
CCc1ccc(-c2ccc(SCC(=O)NCC3CCCO3)nn2)cc1 (stereo not given)	1	-4	2	9	-4	.	.
CC(O)C(NC(=O)OCc1ccccc1)C(=O)OCc1ccccc1 (stereo not given)	0	-1	5	-13	.	.	.
O=c1c2c(n3nnnc3n1-c1ccccc1)-c1ccccc1CC21CCCC1	0	-1	10	-16	.	.	.
C=CCn1c(Br)nc2c1c(=O)[nH]c(=O)n2C	0	-1	18*	-47	8	-1	-1
COc1ccc2cc3cc(C(=O)Nc4ccc5c(c4)OCCO5)oc3nc2c1	2	-9	25*	-21	.	4	4
